Data published in ChEMBL document CHEMBL4325886, “Synthesis and SAR studies of novel benzodiazepinedione-based inhibitors of Clostridium difficile (C. difficile) toxin B (TcdB)” (Bioorg Med Chem Lett, 2018).

Assays:
Toxin B [1] = biological target: T1, Toxin B (Clostridioides difficile, UniProt P18177); assay: Inhibition of C-terminal 6-His tagged recombinant Clostridium difficile toxin B glucosyltransferase domain assessed as reduction in UDP-glucose hydrolysis activity using UDP-glucose substrate and ADP Alexa633 tracer incubated for 3 hrs by fluorescence polarization assay
T1 sequence (P18177 whole entry, the tested form may be a part): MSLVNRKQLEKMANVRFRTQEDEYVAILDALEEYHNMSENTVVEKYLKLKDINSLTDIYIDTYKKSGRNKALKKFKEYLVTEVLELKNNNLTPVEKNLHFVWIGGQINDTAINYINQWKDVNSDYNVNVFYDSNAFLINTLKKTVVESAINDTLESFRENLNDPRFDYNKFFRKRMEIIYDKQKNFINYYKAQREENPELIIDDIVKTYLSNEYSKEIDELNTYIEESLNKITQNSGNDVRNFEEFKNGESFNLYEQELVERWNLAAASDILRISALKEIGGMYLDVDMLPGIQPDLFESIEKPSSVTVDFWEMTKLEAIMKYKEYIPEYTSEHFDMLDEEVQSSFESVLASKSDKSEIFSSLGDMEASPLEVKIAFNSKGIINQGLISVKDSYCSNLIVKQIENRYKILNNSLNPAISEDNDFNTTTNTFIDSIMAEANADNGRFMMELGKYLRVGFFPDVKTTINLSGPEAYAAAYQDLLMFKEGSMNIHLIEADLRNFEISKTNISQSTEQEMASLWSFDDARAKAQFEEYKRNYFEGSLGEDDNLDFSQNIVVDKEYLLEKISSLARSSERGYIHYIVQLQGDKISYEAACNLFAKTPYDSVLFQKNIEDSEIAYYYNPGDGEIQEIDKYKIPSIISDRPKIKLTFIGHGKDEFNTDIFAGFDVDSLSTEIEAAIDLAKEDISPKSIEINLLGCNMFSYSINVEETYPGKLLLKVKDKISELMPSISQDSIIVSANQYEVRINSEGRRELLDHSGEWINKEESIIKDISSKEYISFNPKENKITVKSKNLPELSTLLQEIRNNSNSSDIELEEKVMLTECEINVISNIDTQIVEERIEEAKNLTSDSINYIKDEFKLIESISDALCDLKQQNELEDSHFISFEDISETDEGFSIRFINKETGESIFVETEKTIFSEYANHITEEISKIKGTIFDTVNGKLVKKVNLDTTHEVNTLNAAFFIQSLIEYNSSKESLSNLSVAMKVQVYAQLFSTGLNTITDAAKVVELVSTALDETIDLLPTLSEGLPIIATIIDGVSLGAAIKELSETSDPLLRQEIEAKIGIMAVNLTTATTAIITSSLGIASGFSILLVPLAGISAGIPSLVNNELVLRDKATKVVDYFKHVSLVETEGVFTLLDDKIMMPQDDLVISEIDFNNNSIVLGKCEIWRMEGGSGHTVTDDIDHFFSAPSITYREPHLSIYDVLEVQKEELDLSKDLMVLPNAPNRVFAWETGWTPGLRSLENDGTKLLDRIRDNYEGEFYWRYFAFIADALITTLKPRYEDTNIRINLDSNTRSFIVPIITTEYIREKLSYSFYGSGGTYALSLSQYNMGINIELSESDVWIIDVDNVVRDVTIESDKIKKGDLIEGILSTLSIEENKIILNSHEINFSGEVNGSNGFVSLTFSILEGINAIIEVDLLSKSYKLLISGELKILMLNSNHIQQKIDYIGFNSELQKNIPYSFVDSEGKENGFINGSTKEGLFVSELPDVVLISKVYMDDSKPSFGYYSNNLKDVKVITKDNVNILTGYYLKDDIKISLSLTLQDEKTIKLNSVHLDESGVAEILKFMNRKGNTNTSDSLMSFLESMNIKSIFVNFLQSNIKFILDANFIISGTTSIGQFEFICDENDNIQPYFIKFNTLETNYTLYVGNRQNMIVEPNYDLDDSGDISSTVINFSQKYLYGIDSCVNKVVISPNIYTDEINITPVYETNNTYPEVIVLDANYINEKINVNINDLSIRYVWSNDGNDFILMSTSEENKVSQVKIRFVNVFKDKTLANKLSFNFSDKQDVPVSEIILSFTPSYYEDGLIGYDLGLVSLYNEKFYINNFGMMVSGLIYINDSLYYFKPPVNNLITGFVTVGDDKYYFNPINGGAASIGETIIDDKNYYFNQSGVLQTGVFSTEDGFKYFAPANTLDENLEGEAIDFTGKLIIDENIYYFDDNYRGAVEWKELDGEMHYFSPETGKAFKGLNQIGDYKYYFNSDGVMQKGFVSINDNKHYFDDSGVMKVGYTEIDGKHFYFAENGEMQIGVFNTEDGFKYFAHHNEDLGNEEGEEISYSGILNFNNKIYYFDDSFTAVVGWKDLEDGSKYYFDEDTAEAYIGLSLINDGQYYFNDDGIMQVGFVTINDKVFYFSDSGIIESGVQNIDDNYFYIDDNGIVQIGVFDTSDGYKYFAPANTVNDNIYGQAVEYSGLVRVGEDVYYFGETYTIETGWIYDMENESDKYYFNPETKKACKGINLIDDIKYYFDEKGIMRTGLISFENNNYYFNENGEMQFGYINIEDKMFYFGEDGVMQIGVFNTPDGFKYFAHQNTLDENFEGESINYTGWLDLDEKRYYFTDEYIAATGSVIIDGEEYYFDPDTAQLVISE

[2] = Metabolic stability in human liver microsomes assessed as parent compound remaining after 15 mins; format: ADME, Microsome; conditions: read-out: Stability
[3] = Metabolic stability in mouse liver microsomes assessed as parent compound remaining after 15 mins; format: ADME, Microsome; conditions: read-out: Stability
Toxin B [4] = biological target: T1, Toxin B; assay: Inhibition of Clostridium difficile toxin B […] CHO cells assessed as reduction in caspase 3/7 activation pre-incubated for 1 hr before TcdB addition by luminescence based assay; format: cell-based
Toxin A = Toxin A (Clostridioides difficile, UniProt P16154); assay: Inhibition of Clostridium difficile toxin A […] CHO cells assessed as reduction in caspase 3/7 activation pre-incubated for 1 hr before TcdA addition by luminescence based assay; format: cell-based
Toxin A, sequence (P16154 whole entry): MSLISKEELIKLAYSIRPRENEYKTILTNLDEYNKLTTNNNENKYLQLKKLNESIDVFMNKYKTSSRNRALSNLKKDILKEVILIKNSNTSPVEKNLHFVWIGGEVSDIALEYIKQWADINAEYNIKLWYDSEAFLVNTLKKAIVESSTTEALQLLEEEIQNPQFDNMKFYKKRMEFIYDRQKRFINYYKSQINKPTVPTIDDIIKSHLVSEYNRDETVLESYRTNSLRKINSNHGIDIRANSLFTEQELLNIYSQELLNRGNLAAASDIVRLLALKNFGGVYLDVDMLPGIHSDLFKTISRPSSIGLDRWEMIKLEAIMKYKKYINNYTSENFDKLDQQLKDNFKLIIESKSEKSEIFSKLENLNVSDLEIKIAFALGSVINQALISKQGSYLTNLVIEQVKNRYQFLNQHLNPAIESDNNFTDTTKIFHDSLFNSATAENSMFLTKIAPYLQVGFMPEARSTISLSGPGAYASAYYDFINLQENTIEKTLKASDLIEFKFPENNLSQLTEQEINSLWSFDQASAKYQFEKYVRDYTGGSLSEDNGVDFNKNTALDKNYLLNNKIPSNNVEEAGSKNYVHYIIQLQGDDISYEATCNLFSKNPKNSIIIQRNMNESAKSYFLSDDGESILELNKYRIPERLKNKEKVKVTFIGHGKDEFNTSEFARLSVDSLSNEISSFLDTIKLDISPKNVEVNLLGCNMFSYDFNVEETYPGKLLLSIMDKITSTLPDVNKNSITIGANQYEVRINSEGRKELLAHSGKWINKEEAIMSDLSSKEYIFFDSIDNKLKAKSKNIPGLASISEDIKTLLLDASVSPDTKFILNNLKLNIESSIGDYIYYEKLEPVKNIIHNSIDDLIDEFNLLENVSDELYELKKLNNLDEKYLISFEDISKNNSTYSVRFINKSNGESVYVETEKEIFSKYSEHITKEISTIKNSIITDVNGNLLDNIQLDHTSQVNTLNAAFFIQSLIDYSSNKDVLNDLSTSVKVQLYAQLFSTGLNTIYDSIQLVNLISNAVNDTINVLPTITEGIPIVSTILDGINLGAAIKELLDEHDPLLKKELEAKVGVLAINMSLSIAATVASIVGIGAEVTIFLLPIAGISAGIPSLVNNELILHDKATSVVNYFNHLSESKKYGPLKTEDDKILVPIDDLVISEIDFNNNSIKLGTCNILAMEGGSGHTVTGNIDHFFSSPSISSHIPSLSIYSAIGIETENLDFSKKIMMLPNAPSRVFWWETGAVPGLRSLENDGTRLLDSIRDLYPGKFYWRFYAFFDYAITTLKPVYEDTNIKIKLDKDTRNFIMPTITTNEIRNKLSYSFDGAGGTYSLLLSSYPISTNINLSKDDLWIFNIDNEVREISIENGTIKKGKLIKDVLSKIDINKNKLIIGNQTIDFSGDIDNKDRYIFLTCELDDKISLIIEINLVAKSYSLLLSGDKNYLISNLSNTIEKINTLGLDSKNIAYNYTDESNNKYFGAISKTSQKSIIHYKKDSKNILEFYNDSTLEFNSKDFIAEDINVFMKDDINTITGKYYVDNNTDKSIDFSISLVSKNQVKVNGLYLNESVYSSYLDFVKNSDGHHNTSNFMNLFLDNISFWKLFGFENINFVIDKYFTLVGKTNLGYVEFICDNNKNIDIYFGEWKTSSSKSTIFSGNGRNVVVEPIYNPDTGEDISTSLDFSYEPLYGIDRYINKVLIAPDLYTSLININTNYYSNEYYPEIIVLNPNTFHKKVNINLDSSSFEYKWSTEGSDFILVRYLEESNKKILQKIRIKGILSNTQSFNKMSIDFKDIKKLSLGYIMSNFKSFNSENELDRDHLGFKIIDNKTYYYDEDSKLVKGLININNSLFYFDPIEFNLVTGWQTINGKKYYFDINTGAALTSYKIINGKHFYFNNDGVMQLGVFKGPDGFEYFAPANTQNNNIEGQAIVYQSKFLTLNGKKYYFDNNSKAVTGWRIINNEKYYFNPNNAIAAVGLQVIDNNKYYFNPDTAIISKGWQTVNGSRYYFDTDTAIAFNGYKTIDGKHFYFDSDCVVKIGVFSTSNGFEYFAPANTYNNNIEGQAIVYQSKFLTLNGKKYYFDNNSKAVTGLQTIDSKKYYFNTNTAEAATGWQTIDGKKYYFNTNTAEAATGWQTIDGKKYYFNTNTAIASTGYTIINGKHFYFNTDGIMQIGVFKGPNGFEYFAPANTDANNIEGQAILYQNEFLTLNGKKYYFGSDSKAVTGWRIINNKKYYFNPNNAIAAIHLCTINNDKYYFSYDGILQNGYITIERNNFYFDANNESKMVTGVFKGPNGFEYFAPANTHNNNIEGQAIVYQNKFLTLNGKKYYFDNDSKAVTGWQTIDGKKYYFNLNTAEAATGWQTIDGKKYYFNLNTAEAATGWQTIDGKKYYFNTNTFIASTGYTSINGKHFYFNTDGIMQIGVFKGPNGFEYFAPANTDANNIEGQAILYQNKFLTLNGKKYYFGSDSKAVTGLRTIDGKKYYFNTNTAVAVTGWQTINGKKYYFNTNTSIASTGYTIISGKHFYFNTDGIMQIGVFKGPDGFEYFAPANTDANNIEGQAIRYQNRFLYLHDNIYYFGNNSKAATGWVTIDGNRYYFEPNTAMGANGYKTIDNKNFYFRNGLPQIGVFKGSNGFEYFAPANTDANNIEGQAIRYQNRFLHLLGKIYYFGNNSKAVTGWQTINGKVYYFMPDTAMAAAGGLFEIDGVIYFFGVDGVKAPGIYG

Clostridioides difficile [5] = assay: Antibacterial activity against Clostridium difficile infected hamster assessed as host survival at 5 mg/kg, po bid treated for 7 days (reference value: 2.3 days); format: functional
[6] = Metabolic stability in mouse plasma assessed as parent compound remaining after 2 hrs; format: ADME, cell-free
How it was run: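 Compound incubated in mouse plasma for 2 h. Parent compound remaining was measured, and the carboxylic acid hydrolysis product was also monitored.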

[7] = Apparent oral clearance in hamster at 10 mg/kg, po; format: ADME, organism-based; conditions: cricetinae, in vivo
[8] = AUC (0 to infinity) in CD-1 mouse at 10 mg/kg, po; format: ADME, organism-based; set-up: dose 10 mg/kg, time infinity, route oral; conditions: in vivo
How it was run: (§1)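 CD-1 mice, single dose. The i.v. dose was 1 mg/kg in 40% PEG400/5% ethanol/55% water (v/v/v). The p.o. dose was 10 mg/kg in 20% PEG400/80% (0.5% (w/v) CMC with 0.25% (v/v) Tween 80) (v/v). Plasma samples were analysed to derive Cl, T1/2, Vz, AUC0-inf, Cmax, Tmax and oral bioavailability F.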

[9] = Tmax in hamster at 10 mg/kg, po; format: ADME, organism-based; conditions: cricetinae, in vivo
[10] = Elimination half life in hamster at 10 mg/kg, po; format: ADME, organism-based; conditions: cricetinae, in vivo, read-out: beta t1/2 (converted)
Clostridioides difficile [11] = assay: Antibacterial activity against Clostridium difficile infected hamster assessed as host survival at 50 mg/kg, po bid treated for 7 days (reference value: 2.3 days); format: functional
[12] = Cmax in CD-1 mouse at 10 mg/kg, po; format: ADME, organism-based; set-up: dose 10 mg/kg, route oral; conditions: in vivo; how it was run: as §1
[13] = AUC (0 to infinity) in CD-1 mouse at 1 mg/kg, iv; format: ADME, organism-based; set-up: dose 1 mg/kg, time infinity, route intravenous; conditions: in vivo; how it was run: as §1
[14] = Cmax in CD-1 mouse at 1 mg/kg, iv; format: ADME, organism-based; set-up: dose 1 mg/kg, route intravenous; conditions: in vivo; how it was run: as §1
[15] = Apparent volume of distribution during terminal phase in CD-1 mouse at 1 mg/kg, iv; format: ADME, organism-based; conditions: in vivo; how it was run: as §1
[16] = Elimination half life in CD-1 mouse at 1 mg/kg, iv; format: ADME, organism-based; conditions: in vivo, read-out: beta t1/2 (converted); how it was run: as §1
[17] = Oral bioavailability in CD-1 mouse at 10 mg/kg; format: ADME, organism-based; conditions: in vivo; how it was run: as §1
[18] = AUC(infinity) in hamster at 10 mg/kg, po; format: ADME, organism-based; set-up: dose 10 mg/kg, time infinity, route oral; conditions: cricetinae, in vivo
[19] = Tmax in CD-1 mouse at 10 mg/kg, po; format: ADME, organism-based; conditions: in vivo; how it was run: as §1
[20] = Cmax in hamster at 10 mg/kg, po; format: ADME, organism-based; set-up: dose 10 mg/kg, route oral; conditions: cricetinae, in vivo
[21] = Clearance in CD-1 mouse at 1 mg/kg, iv; format: ADME, organism-based; conditions: in vivo; how it was run: as §1

| SMILES | IC50 (Toxin B [1]) | remaining at 0.25 h [2] | remaining at 0.25 h [3] | IC50 (Toxin B [4]) | IC50 (Toxin A) | also measured |
| --- | --- | --- | --- | --- | --- | --- |
| Cc1ccc(NC(=O)c2ccc(CN3C(=O)c4ccc(Cl)cc4NC(=O)[C@H]3Cc3ccccn3)cc2Cl)nc1 | 5 nM | 57% | 57% | 24 nM | 580 nM | – |
| COc1cc(CN2C(=O)c3ccc(Cl)cc3NC(=O)[C@H]2Cc2ccccn2)ccc1C(=O)Nc1ccc(F)cn1 | 14 nM | 94% | 67% | 1100 nM | 17000 nM | – |
| Cc1cc(CN2C(=O)c3ccc(Cl)cc3NC(=O)[C@H]2Cc2ccccn2)ccc1C(=O)Nc1ccc(C(F)(F)F)cn1 | 20 nM | 100% | 99% | 170 nM | 2400 nM | – |
| Cc1cc(CN2C(=O)c3ccc(Cl)cc3NC(=O)[C@H]2Cc2ccccn2)ccc1C(=O)Nc1ccc(F)cn1 | 8 nM | 85% | 60% | 62 nM | 860 nM | – |
| O=C(c1ccc(CN2C(=O)c3ccc(Cl)cc3NC(=O)[C@H]2Cc2ccccn2)cc1)c1c[nH]c2cccnc12 | 2 nM | 87% | 93% | 1800 nM | 18000 nM | – |
| Cc1ccc(NC(=O)c2ccc(CN3C(=O)c4ccc(Cl)cc4NC(=O)[C@H]3Cc3ccccn3)cc2C)nc1 | 7 nM | 61% | 31% | 61 nM | 860 nM | – |
| COc1cnc(NC(=O)c2ccc(CN3C(=O)c4ccc(Cl)cc4NC(=O)[C@H]3Cc3ccccn3)cc2Cl)nc1 | 4 nM | 73% | 38% | 53 nM | 920 nM | – |
| CN[C@H](CC(C)C)C(=O)N[C@H]1C(=O)N[C@@H](CC(N)=O)C(=O)N[C@H]2C(=O)N[C@H]3C(=O)N[C@H](C(=O)N[C@H](C(=O)O)c4cc(O)cc(O)c4-c4cc3ccc4O)[C@H](O)c3ccc(c(Cl)c3)Oc3cc2cc(c3O[C@@H]2O[C@H](CO)[C@@H](O)[C@H](O)[C@H]2O[C@H]2C[C@](C)(N)[C@H](O)[C@H](C)O2)Oc2ccc(cc2Cl)[C@H]1O [VANCOMYCIN] | – | – | – | – | – | MST (Clostridioides difficile [5]): 12 days |
| Cc1cc(CN2C(=O)c3ccc(Cl)cc3NC(=O)[C@H]2Cc2ccccn2)ccc1C(=O)Nc1ccc(C#N)cn1 | 3 nM | 90% | 70% | 78 nM | – | – |
| COc1cnc(NC(=O)c2ccc(CN3C(=O)c4ccc(Cl)cc4NC(=O)[C@H]3Cc3ccccn3)cc2)nc1 | – | – | – | 3 nM | – | Stability ([6]; 2 h): Unstable |
| COc1ccc(NC(=O)c2ccc(CN3C(=O)c4ccc(Cl)cc4NC(=O)[C@H]3Cc3ccccn3)cc2Cl)nc1 | 5 nM | 100% | 71% | 61 nM | 760 nM | remaining at 2 h ([6]; read-out: Stability): 100% |
| Cc1cnc(NC(=O)c2ccc(CN3C(=O)c4ccc(Cl)cc4NC(=O)[C@H]3Cc3ccccn3)cc2Cl)nc1 | 4 nM | 79% | 33% | 130 nM | 1500 nM | – |
| Cc1ccc(C(=O)c2ccc(CN3C(=O)c4ccc(Cl)cc4NC(=O)[C@H]3Cc3ccccn3)cc2)nc1 | 38 nM | 57% | 68% | 5900 nM | 23000 nM | – |
| COc1ccc(NC(=O)c2ccc(CN3C(=O)c4ccc(Cl)cc4NC(=O)[C@H]3Cc3ccccn3)cc2OC)nc1 | 5 nM | 78% | 71% | 130 nM | 1100 nM | – |
| Cn1cnc(C(=O)c2ccc(CN3C(=O)c4ccc(Cl)cc4NC(=O)[C@H]3Cc3ccccn3)cc2)c1 | 230 nM | 44% | 16% | > 100000 nM | > 100000 nM | – |
| COc1cc(CN2C(=O)c3ccc(Cl)cc3NC(=O)[C@H]2Cc2ccccn2)ccc1C(=O)Nc1ccc(C(F)(F)F)cn1 | 41 nM | 100% | 83% | 660 nM | 31000 nM | – |
| O=C(O)c1ccc(CN2C(=O)c3ccc(Cl)cc3NC(=O)[C@H]2Cc2ccccn2)cc1 | 180 nM | – | – | – | – | – |
| COc1cc(CN2C(=O)c3ccc(Cl)cc3NC(=O)[C@H]2Cc2ccccn2)ccc1C(=O)Nc1ccc(C)cn1 | 9 nM | 62% | 49% | 1900 nM | 11000 nM | – |

| SMILES | IC50 (Toxin B [1]) | remaining at 0.25 h [2] | remaining at 0.25 h [3] | IC50 (Toxin B [4]) | IC50 (Toxin A) | also measured |
| --- | --- | --- | --- | --- | --- | --- |
| Cc1cnc(NC(=O)c2ccc(CN3C(=O)c4ccc(Cl)cc4NC(=O)[C@H]3Cc3ccccn3)cc2Cl)cn1 | 9 nM | 81% | 79% | 220 nM | 2100 nM | – |
| Cn1ccnc1C(=O)c1ccc(CN2C(=O)c3ccc(Cl)cc3NC(=O)[C@H]2Cc2ccccn2)cc1 | 190 nM | 49% | 33% | > 100000 nM | > 100000 nM | – |
| Cc1ccnc(C(=O)c2ccc(CN3C(=O)c4ccc(Cl)cc4NC(=O)[C@H]3Cc3ccccn3)cc2)c1 | 74 nM | 26% | 48% | – | – | – |
| COc1cnc(NC(=O)c2ccc(CN3C(=O)c4ccc(Cl)cc4NC(=O)[C@H]3Cc3ccccn3)cc2C)nc1 | 4 nM | 82% | 39% | 29 nM | 690 nM | – |
| O=C(Nc1ccc(F)cn1)c1ccc(CN2C(=O)c3ccc(Cl)cc3NC(=O)[C@H]2Cc2ccccn2)cc1Cl | 4 nM | 88% | 69% | 130 nM | 1800 nM | – |
| COc1ccc(NC(=O)c2ccc(CN3C(=O)c4ccc(Cl)cc4NC(=O)[C@H]3Cc3ccccn3)cc2C)nc1 | 10 nM | 68% | 51% | 71 nM | 480 nM | – |
| O=C(O)c1c(Cl)cc(CN2C(=O)c3ccc(Cl)cc3NC(=O)[C@H]2Cc2ccccn2)cc1Cl | 7400 nM | – | – | – | – | – |
| Cn1cc(C(=O)c2ccc(CN3C(=O)c4ccc(Cl)cc4NC(=O)[C@H]3Cc3ccccn3)cc2)c2ncccc21 | 6 nM | 67% | 76% | 330 nM | 5300 nM | – |
| O=C(c1ccc(CN2C(=O)c3ccc(Cl)cc3NC(=O)[C@H]2Cc2ccccn2)cc1)c1cccn2ccnc12 | 8 nM | 44% | 27% | 660 nM | 8100 nM | – |
| Cc1cnc(NC(=O)c2ccc(CN3C(=O)c4ccc(Cl)cc4NC(=O)[C@H]3Cc3ccccn3)cc2C)nc1 | 4 nM | 74% | 44% | 130 nM | 3000 nM | – |
| O=C(c1ccc(CN2C(=O)c3ccc(Cl)cc3NC(=O)[C@H]2Cc2ccccn2)cc1)c1cccn2ncnc12 | 61 nM | 15% | 44% | 1600 nM | – | – |
| O=C(c1ccc(CN2C(=O)c3ccc(Cl)cc3NC(=O)[C@H]2Cc2ccccn2)cc1)c1ccccn1 | 45 nM | 64% | 79% | 4200 nM | 37000 nM | – |
| COc1cnc(NC(=O)c2ccc(CN3C(=O)c4ccc(Cl)cc4NC(=O)[C@H]3Cc3ccccn3)cc2Cl)cn1 | 21 nM | 100% | 68% | 490 nM | 3400 nM | – |
| N#Cc1ccc(NC(=O)c2ccc(CN3C(=O)c4ccc(Cl)cc4NC(=O)[C@H]3Cc3ccccn3)cc2Cl)nc1 | 8 nM | 90% | 84% | 52 nM | – | – |
| O=C(Nc1ccc(C(F)(F)F)cn1)c1ccc(CN2C(=O)c3ccc(Cl)cc3NC(=O)[C@H]2Cc2ccccn2)cc1Cl | 18 nM | 94% | 92% | 250 nM | 6300 nM | CL/F [7]: 7.8 mL/min/kg; AUC(0-inf) [8]: 9420 ng·h/mL; Tmax [9]: 0.25 h; half-life [10]: 10 h; MST (Clostridioides difficile [11]): 12.3 days; Cmax [12]: 1530 ng/mL; AUC(0-inf) [13]: 592 ng·h/mL; Cmax [14]: 312 ng/mL; Vz/F [15]: 6.2 L/kg; half-life [16]: 2.6 h; F [17]: 159%; AUC(0-inf) [18]: 21500 ng·h/mL; Tmax [19]: 0.25 h; Cmax [20]: 2750 ng/mL; clearance [21]: 28 mL/min/kg |
| Cc1cccc(C(=O)c2ccc(CN3C(=O)c4ccc(Cl)cc4NC(=O)[C@H]3Cc3ccccn3)cc2)n1 | 340 nM | 25% | 3% | – | – | – |
| O=C(O)c1ccc(CN2C(=O)c3ccc(Cl)cc3NC(=O)[C@H]2Cc2ccccn2)cc1Cl | 480 nM | – | – | – | – | – |
